Assay results taken from ChEMBL document CHEMBL1148755, “Structural analogues of smoothened intracellular loops as potent inhibitors of Hedgehog pathway and cancer cell growth” (J Med Chem, 2007).
Calls of active or inactive are those of the source. The rule behind the calls is not given here. Peptide text beside a SMILES is read from it. * marks the point of attachment. Palmitoyl = CCCCCCCCCCCCCCCC(=O)*

How the values were obtained:
[1] = test system: MCF7; assay: Growth inhibition of breast cancer MCF7 cells after 48 hrs by MTT assay; assay type: functional, cell-based; settings: Homo sapiens
Method in brief: (§1)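 Cells seeded at 200-400 per well in DMEM with 10% FBS and left to attach for 24 h. The next day, inhibitor in medium at 2× was added in an equal volume, and cells were incubated 48 h in a CO2 incubator. Reference plates were read at time of addition for T0 density. MTT staining was read as absorbance at 544 nm and compared with untreated control cells.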

[2] = test system: SK-MEL-2; assay: Growth inhibition of SK-Mel2 melanoma cells after 48 hrs by MTT assay; assay type: functional, cell-based, Homo sapiens; settings: Homo sapiens, SK-MEL-2, 48 h; method in brief: as §1

IC50 [2] | SMILES | Activity [1]
450 nM | CCCCCCCCCCCCCCCC(=O)N[C@@H](CC(C)C)C(=O)N[C@H](C(=O)N[C@@H](Cc1ccc(O)cc1)C(=O)N[C@@H](C)C(=O)N[C@@H](Cc1c[nH]c2ccccc12)C(=O)N[C@@H](Cc1cnc[nH]1)C(=O)N[C@H](C(=O)N[C@@H](CO)C(=O)N[C@@H](Cc1ccccc1)C(=O)N[C@@H](CCCCN)C(=O)N[C@@H](C)C(=O)N[C@@H](CC(C)C)C(=O)NCC(=O)N[C@H](C(=O)N[C@H](C(=O)N[C@@H](Cc1ccc(O)cc1)C(=O)N[C@@H](CCC(N)=O)C(=O)N1CCC[C@H]1C(=O)N[C@@H](CC(C)C)C(=O)N[C@@H](CO)C(=O)NCC(=O)N[C@@H](CCCCN)C(=O)N[C@@H](Cc1ccc(O)cc1)C(=O)N[C@@H](CO)C(=O)N[C@@H](Cc1ccc(O)cc1)C(=O)O)[C@@H](C)O)[C@@H](C)O)[C@@H](C)O)[C@@H](C)O (Palmitoyl-LTYAWHTSFKALGTTYQPLSGKYSY-OH) | Active
640 nM | CCCCCCCCCCCCCCCC(=O)N[C@@H](CCCNC(=N)N)C(=O)NCC(=O)N[C@H](C(=O)N[C@@H](CCSC)C(=O)N[C@H](C(=O)N[C@@H](CC(C)C)C(=O)N[C@@H](Cc1ccccc1)C(=O)N[C@@H](CO)C(=O)N[C@H](C(=O)N[C@@H](CCCCN)C(=O)N[C@@H](CO)C(=O)N[C@@H](CC(N)=O)C(=O)N[C@@H](Cc1c[nH]cn1)C(=O)N1CCC[C@H]1C(=O)NCC(=O)N[C@@H](CC(C)C)C(=O)N[C@@H](CC(C)C)C(=O)N[C@@H](CO)C(=O)N[C@@H](CCC(=O)O)C(=O)N[C@@H](CCCCN)C(=O)N[C@@H](C)C(=O)N[C@@H](C)C(=O)N[C@@H](CO)C(=O)N[C@@H](CCCCN)C(=O)N[C@H](C(=O)N[C@@H](CC(N)=O)C(=O)N[C@@H](CCC(=O)O)C(=O)N[C@H](C(=O)N[C@@H](CCSC)C(=O)N[C@@H](CC(C)C)C(=O)O)[C@@H](C)O)[C@@H](C)CC)[C@@H](C)CC)[C@@H](C)O)C(C)C (Palmitoyl-RGVMTLFSIKSNHPGLLSEKAASKINETML-OH) | Active
